According to PubChem BioAssay:
Calls of active or inactive are those of the source.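 The calls were made as follows, unless noted: active = fluorescence slope after compound addition differing from the mean of all tested samples at 99.7% confidence, mostly higher but some lower; inactive = the rest.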

Legend:
[1] = inhibitors of TNFa-induced NFkB p65 translocation, primary screen, imaging, HUVEC, MLSMR starter and 10KST1 sets (AID 438;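 active = inhibition above 20% together with a positive visual image hit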;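 also: compound added about 3h40 before a 20 min TNFalpha stimulation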;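 as to inhibition: signal is the nuclear over cytoplasmic p65 intensity ratio per well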); details: HUVEC TNFa-induced p65 nuclear translocation; cell count: measured here: nuclei count (cytotoxicity indicator), at 2.08 µM; inhibition: at 2 µM, stronger effect = higher value, 0% TNFa-plus-vehicle, 100% no-TNFa wells
[2] = inhibitors of mutant huntingtin aggregation, primary screen, imaging, exon1htt(103Q)mCFP cells, high-content imaging (AID 483;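 active = visual image review flags a hit and inhibition of aggregation exceeds 20%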;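 also: compound exposure lasted 3 days before fixation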;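 as to nuclei count: percent of the per-plate median nuclei count of sample wells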); details: exon1htt(103Q)mCFP cell line, aggregate imaging, at 2 µM; inhibition of aggregation: stronger effect = higher value; nuclei count: measured here: cell count, toxicity
[3] = inhibitors of E-selectin induction by TNFa, primary screen, imaging, HUVEC, immunofluorescence, MLSMR starter and 10KST1 sets (AID 487;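 active = visually confirmed hit in the image check and inhibition above 20%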;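 as to inhibition: signal is fraction of cell area covered by stained E-selectin grains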;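 as to nuclei count: 100% = median nuclei count of all wells on the same plate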); details: HUVEC TNFalpha-induced E-selectin immunofluorescence imaging, at 2 µM; inhibition: stronger effect = higher value; nuclei count: measured here: cell number, toxicity
[4] = molecular target: Voltage-gated potassium channel subunit beta-2 (Rattus norvegicus) (UniProt P62483); assay: KvBeta enzyme negative modulators, primary screen, biochemical, NADPH fluorescence (AID 622;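 active = fluorescence slope higher than the sample average by over 3 SD, cut at about -0.22 in these data, passing the limit was not always enough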;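 also: slope of raw intensity against log time taken from 70 to 1610 s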); details: recombinant KvBeta, 4-cyanobenzaldehyde reduction, at 10 µM, stronger effect = higher value
[5] = molecular target: Voltage-gated potassium channel subunit beta-2 (Rattus norvegicus) (UniProt P62483); assay: KvBeta positive modulators, primary screen, biochemical, NADPH fluorescence (AID 623;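 active = NADPH fluorescence slope more negative than the mean of all samples by about 3 SD, 99.7% confidence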;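 also: fluorescence intensity change per second fitted from 20 to 320 s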); details: Recombinant KvBeta, NADPH fluorescence decrease slope, 10 min; at 10 µM; stronger effect = lower value
[6] = molecular target: Muscarinic acetylcholine receptor M4 (Homo sapiens) (UniProt P08173); assay: compounds altering M4/GIRK thallium flux, either direction, primary screen, M4 allosteric agonist project, cell-based, HEK293 M4/GIRK, BTC-AM (AID 625); details: at 10 µM, actives lie on both sides;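 also: thallium influx through GIRK channels coupled to M4 in HEK293 cells with BTC-AM dye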
Method in brief: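 Material – HEK293 cells with M4 receptor and GIRK channels · Buffer or medium – pH 7.3 thallium assay buffer · Doses – one dose, 10 µM final · Timing – cells overnight at 37 °C, BTC-AM loading 1 h, reads 2 min total · Measured by – kinetic fluorescence with BTC-AM dye · Controls – carbachol and DMSO controls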

[7] = inhibitors of Sendai virus-induced IRF3 signaling, primary screen, TLR/RLR signaling modifier project, cell-based, Sendai virus stimulus, luciferase, 10K MLSCN set (AID 602276;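 active = inhibition at or above 50% at 10 µM; inactive = inhibition below 50%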;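 also: firefly luciferase from ISG56 promoter only with Renilla not read in this screen; 0% = Sendai virus plus DMSO and 100% = medium plus DMSO without virus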); details: HEK293 RL24 IRF3 luciferase reporter, at 10 µM, stronger effect = higher value
[8] = inhibitors of poly I:C-induced TLR3 signaling, primary screen, cell-based, poly I:C stimulus, luciferase, 10K MLSCN set (AID 602277;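 active = inhibition of the reporter signal at or above 50%; inactive = inhibition below 50%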); details: HEK293-TLR3 RL24 IRF3 luciferase reporter, at 10 µM, stronger effect = higher value

Muscarinic acetylcholine receptor M4 (Homo sapiens), sequence (P08173 whole entry, looked up): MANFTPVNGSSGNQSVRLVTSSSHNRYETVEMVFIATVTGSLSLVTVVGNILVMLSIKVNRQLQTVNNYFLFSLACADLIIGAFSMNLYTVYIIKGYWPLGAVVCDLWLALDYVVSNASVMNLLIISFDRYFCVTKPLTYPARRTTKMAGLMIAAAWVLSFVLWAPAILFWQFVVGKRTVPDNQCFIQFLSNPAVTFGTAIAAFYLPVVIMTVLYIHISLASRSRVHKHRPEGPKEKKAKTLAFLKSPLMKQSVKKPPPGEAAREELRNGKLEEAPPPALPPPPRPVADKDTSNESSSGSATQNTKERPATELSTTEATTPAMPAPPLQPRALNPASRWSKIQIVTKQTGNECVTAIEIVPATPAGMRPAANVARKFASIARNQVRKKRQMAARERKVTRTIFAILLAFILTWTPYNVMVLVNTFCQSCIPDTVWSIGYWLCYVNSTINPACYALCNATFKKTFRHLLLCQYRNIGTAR
Voltage-gated potassium channel subunit beta-2 (Rattus norvegicus), sequence (P62483 whole entry, looked up): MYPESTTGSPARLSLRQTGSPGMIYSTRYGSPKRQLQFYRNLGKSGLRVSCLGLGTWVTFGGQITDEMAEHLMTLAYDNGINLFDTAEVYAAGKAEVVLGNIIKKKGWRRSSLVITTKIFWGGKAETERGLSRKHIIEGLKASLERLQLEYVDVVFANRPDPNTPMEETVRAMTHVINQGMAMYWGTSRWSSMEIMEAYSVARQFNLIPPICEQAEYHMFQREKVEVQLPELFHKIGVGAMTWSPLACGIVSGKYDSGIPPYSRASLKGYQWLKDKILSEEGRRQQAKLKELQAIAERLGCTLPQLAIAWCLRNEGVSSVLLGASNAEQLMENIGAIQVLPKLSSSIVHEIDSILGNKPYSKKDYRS

Compound | cell count [1] | inhibition [1] | inhibition of aggregation [2] | nuclei count [2] [%] | inhibition [3] | nuclei count [3] [%] | fluorescence slope [4] | NADPH fluorescence slope [5] | fluorescence slope [6] | inhibition [7] | inhibition [8]
CCN(CC)C(=O)CSc1nc2ccc(NC(=O)CSc3nccn3C)cc2s1 | 729 | -2.4% (inactive) | -36.9% (inactive) | 116 | 19.3% (inactive) | 94.3 | -0.577 (inactive) | -1.3e-05 (inactive) | 0.00661 (inactive) | -9.79% (inactive) | -19.1% (inactive)
COc1cc(C(=O)N2CCC(c3nc(-c4cccnc4)no3)CC2)cc(OC)c1OC | 651 | -29.6% (inactive) | 2.1% (inactive) | 110 | -33.4% (inactive) | 102 | -0.28 (inactive) | -1.2e-05 (inactive) | 0.00617 (inactive) | 5.18% (inactive) | 24.5% (inactive)
Cn1cccc1-c1nc2ccc(NC(=O)c3ccco3)cc2[nH]1 | 293 | -0.9% (inactive) | -0.8% (inactive) | 86.3 | -8.2% (inactive) | 110 | -0.429 (inactive) | 1e-06 (inactive) | 0.00457 (inactive) | -37.6% (inactive) | -102% (inactive)
c1ccc(-c2csc(N3CCCCCC3)n2)cc1 | 403 | 7.3% (inactive) | -6.8% (inactive) | 112 | -77.2% (inactive) | 110 | -0.551 (inactive) | 9.4e-06 (inactive) | 0.0048 (inactive) | -82.9% (inactive) | -160% (inactive)
CCCCc1cc(=O)oc2cc(C)cc(OC(C)C(=O)O)c12 (stereo not given) | 452 | -2.1% (inactive) | -5.4% (inactive) | 110 | -39.6% (inactive) | 134 | -0.0718 (inactive) | -1e-05 (inactive) | 0.00603 (inactive) | 5.95% (inactive) | 21.5% (inactive)
CC(C)n1c(=NC(=O)c2ccco2)c(C#N)cc2c(=O)n3ccccc3cc21 | 378 | 1.7% (inactive) | -20.7% (inactive) | 104 | -45.7% (inactive) | 112 | -0.576 (inactive) | 3.1e-06 (inactive) | 0.00331 (inactive) | -23.8% (inactive) | -8.73% (inactive)
CC1(c2ccncc2)Nc2ccccc2-c2nc3ccccc3n21 (stereo not given) | 394 | -13.4% (inactive) | 6.2% (inactive) | 69.9 | -182% (inactive) | 122 | -0.454 (inactive) | -2.1e-05 (inactive) | 0.00581 (inactive) | 6.46% (inactive) | -10% (inactive)
CCN(CC)C(=O)CN(c1cc(Cl)ccc1OC)S(C)(=O)=O | 776 | -2.4% (inactive) | -2.7% (inactive) | 108 | 41.2% (inactive) | 96 | -0.577 (inactive) | 4.8e-07 (inactive) | 0.00573 (inactive) | 7.69% (inactive) | 10.1% (inactive)
COc1ccc(CC(=O)NCc2ccccc2)cc1S(=O)(=O)N1CCOCC1 | 404 | -3.1% (inactive) | -17.5% (inactive) | 104 | -26.1% (inactive) | 110 | -0.583 (inactive) | -1.6e-05 (inactive) | 0.00498 (inactive) | 18.6% (inactive) | 21.9% (inactive)
COc1ccc(N(CC(=O)NC2CCCC2)C(=O)Cn2nnc(-c3ccc(C)cc3)n2)cc1 | 465 | -3.9% (inactive) | 8.3% (inactive) | 90.6 | -65.7% (inactive) | 106 | -0.587 (inactive) | 8e-06 (inactive) | 0.00452 (inactive) | -14.1% (inactive) | 0.19% (inactive)
Cc1nc2cc(NC(=O)N3CC4(C)CC3CC(C)(C)C4)ccc2n1C (stereo not given) | 657 | 2.1% (inactive) | 6.5% (inactive) | 104 | 11.9% (inactive) | 105 | -0.484 (inactive) | -8.2e-05 (inactive) | 0.00526 (inactive) | -4.69% (inactive) | 16.4% (inactive)
CCCCNC(=O)c1cc(-c2ccc(F)cc2)on1 | 240 | -2.8% (inactive) | 5.2% (inactive) | 106 | -39.2% (inactive) | 120 | -0.483 (inactive) | -3.3e-05 (inactive) | 0.00454 (inactive) | -21.5% (inactive) | -168% (inactive)
CN(Cc1ccccc1)Cc1nc2c([nH]1)c(=O)[nH]c(=O)n2C | 276 | 12.9% (inactive) | -1.6% (inactive) | 96 | 69.5% (active) | 91.4 | -0.371 (inactive) | -0.000115 (inactive) | 0.0061 (inactive) | 7.51% (inactive) | 14.7% (inactive)
Brc1ccc(-c2nnc3sc(CN4CCC5(CC4)OCCO5)cn23)cc1 | 414 | 3.2% (inactive) | -6.9% (inactive) | 112 | -185% (inactive) | 130 | -0.57 (inactive) | -1.2e-05 (inactive) | 0.00615 (inactive) | 11.1% (inactive) | 14% (inactive)
Cc1ccc(C)c(N2CCN(C(=O)C3CCN(S(=O)(=O)c4c(C)noc4C)CC3)CC2)c1 | 448 | -10.8% (inactive) | 30.5% (inactive) | 77 | -17.6% (inactive) | 99.8 | -0.474 (inactive) | -8.1e-06 (inactive) | 0.00554 (inactive) | 11.3% (inactive) | -1.19% (inactive)
COc1ccc(C)cc1-n1nnnc1SCC(=O)NC(=O)NCc1ccco1 | 180 | -9.6% (inactive) | 25% (inactive) | 65.2 | 8.9% (inactive) | 90.6 | -0.57 (inactive) | -1.3e-05 (inactive) | 0.00596 (inactive) | 16.7% (inactive) | 16% (inactive)
COc1ccc(C2CC(=O)c3cnc(NC(=O)c4ccccc4OC)nc3C2)c(OC)c1 (stereo not given) | 434 | -6.7% (inactive) | 15% (inactive) | 94.2 | -80.1% (inactive) | 107 | -0.459 (inactive) | 0.000189 (inactive) | 0.00664 (inactive) | 14.1% (inactive) | 6.68% (inactive)
Cc1cc(C)cc(N2CCCn3c2nc2c3c(=O)n(CCN3CCOCC3)c(=O)n2C)c1 | 390 | 3.3% (inactive) | 0.7% (inactive) | 108 | 27.6% (inactive) | 103 | -0.388 (inactive) | 6.6e-05 (inactive) | 0.00574 (inactive) | 18.5% (inactive) | 34.4% (inactive)
CCOC(=O)c1ccc(-c2c(C(=O)OCC)oc3cc(O)c(CC)cc3c2=O)o1 | 676 | 6.9% (inactive) | 10.3% (inactive) | 104 | -22.1% (inactive) | 100 | -0.602 (inactive) | -2.5e-05 (inactive) | 0.00385 (inactive) | 15.3% (inactive) | 7.61% (inactive)
Cc1ccc(S(=O)(=O)N[C@@H](C)C(=O)N2CCC(C(=O)N3CCC[C@H]3C(=O)O)CC2)cc1 | 361 | 3.6% (inactive) | -14.8% (inactive) | 102 | -59.3% (inactive) | 129 | -0.406 (inactive) | 7.4e-05 (inactive) | 0.00591 (inactive) | 2.84% (inactive) | 13% (inactive)
O=C(O)C1CSC2c3ccccc3C(=O)N12 (stereo not given) | 729 | -4.7% (inactive) | -3.2% (inactive) | 96.3 | -66.8% (inactive) | 107 | -0.577 (inactive) | -6.7e-06 (inactive) | 0.00676 (inactive) | 11.2% (inactive) | 19% (inactive)
CCCn1c(NC(=O)C2COc3ccccc3O2)nc2ccccc21 (stereo not given) | 496 | 1% (inactive) | -4.8% (inactive) | 98.3 | -56% (inactive) | 102 | -0.467 (inactive) | 0.000114 (inactive) | 0.00578 (inactive) | 15.8% (inactive) | 17.5% (inactive)
CCOC(=O)CSc1cn2c(n1)CCC2 | 547 | -10.9% (inactive) | 14.3% (inactive) | 66.8 | -25.8% (inactive) | 89.1 | -0.595 (inactive) | 1.5e-05 (inactive) | 0.00761 (inactive) | -11.5% (inactive) | -11.4% (inactive)
Cc1nnc(N(Cc2ccco2)C(=O)c2cccc(C#N)c2)s1 | 428 | 7.3% (inactive) | 9.6% (inactive) | 101 | 11.7% (inactive) | 111 | -0.569 (inactive) | -1.4e-05 (inactive) | 0.00607 (inactive) | -0.114% (inactive) | 5.23% (inactive)
CC1CCCC(C(=O)OCc2ccccc2)N1 (stereo not given) | 551 | -10.9% (inactive) | -31.2% (inactive) | 113 | -120% (inactive) | 122 | -0.389 (inactive) | 3.2e-05 (inactive) | 0.00626 (inactive) | 13.2% (inactive) | 20.1% (inactive)
